Compounds with a hit are over-represented: about 1.4% of the library has one in this group of screens.
A3A deaminase: human APOBEC3A DNA deaminase inhibition; AID 493011; actives 0.41% (n = 330,000); inhibition, % at 20 µM; P31941; recombinant A3A, FAM/TAMRA ssDNA deamination fluorescence;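 active means at least 40% inhibition at 20 µM here, with at most 30% in a related deaminase screen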;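 further: plate controls were A3A with DMSO for no effect and wells lacking A3A enzyme for full effect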
PfGluPho inh: PfG6PD (Plasmodium falciparum) enzyme inhibition | actives 0.78% (n = 350,000) | inhibition, % at 20 µM | PfGluPho enzyme, NADPH resazurin-diaphorase fluorescence;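 active means inhibition reaching at least a set limit at 20 µM in the primary screen, cut at about 59% in these data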;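 further: 0% = DMSO wells with substrate and 100% = DMSO wells lacking glucose-6-phosphate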
hiPSC survival: hiPSC single-cell survival enhancement; ATPlite luminescence; 100% = ROCK inhibitor wells, 0% = DMSO; survival enhancement, % at 20 µM; actives 0.044% (n = 360,000); AID 602274; in the data active means survival enhancement above about 18%;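 further: cells exposed to compounds for 16 hours before the ATP read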
A3G deaminase: APOBEC3G (human) deaminase inhibition; inhibition, % at 20 µM; recombinant A3G, ssDNA deamination FAM/TAMRA fluorescence; actives 0.28% (n = 330,000);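 active means inhibition of at least 40% at 20 µM, with no more than 30% in the related APOBEC3A deaminase screen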;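 further: plate controls were DMSO wells with A3G for no effect and wells lacking A3G enzyme for full effect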
Target sequence (Q9HC16 whole entry, looked up): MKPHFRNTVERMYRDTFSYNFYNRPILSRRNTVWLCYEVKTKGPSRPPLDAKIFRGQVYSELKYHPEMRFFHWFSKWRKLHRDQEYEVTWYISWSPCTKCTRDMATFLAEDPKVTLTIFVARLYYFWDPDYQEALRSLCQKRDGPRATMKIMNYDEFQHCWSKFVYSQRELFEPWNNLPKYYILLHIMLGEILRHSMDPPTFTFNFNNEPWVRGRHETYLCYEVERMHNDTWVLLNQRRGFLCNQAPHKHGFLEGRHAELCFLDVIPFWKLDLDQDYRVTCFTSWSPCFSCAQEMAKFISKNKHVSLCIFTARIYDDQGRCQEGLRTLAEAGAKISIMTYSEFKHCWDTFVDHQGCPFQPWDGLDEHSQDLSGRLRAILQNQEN
HKDC1 inh: blocks human hexokinase HKDC1 activity. Q2TB90. recombinant HKDC1, G6PDH/diaphorase resazurin coupled fluorescence. inhibition, % at 20 µM. actives 0.16% (n = 340,000). AID 493160;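 active means inhibition above about 35% when tested at 20 µM, limit read from the data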;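 further: plate controls were DMSO wells with enzyme for no effect and DMSO wells lacking enzyme for full effect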
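Test system: Recombinant HKDC1 (HK5) hexokinase enzyme, produced in-house | Input: HKDC1 at 5 µg/mL | Buffer or medium: Tris pH 8.0 buffer with MgCl2, Tween-20, BSA, BME | Schedule: 90 min reaction incubation at room temperature, dark | Technique: Resazurin-to-resorufin fluorescence via G6PDH and diaphorase coupling, 525/613 nm | Controls: DMSO wells with and without enzyme mix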
PfG6PD confirm: confirmation of Plasmodium falciparum G6PD inhibitors; shares compounds with PfGluPho inh; recombinant PfGluPho, NADPH-diaphorase-resazurin fluorescence; inhibition, % at 20 µM; actives 34% (n = 2,400); AID 504753;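 active means inhibition of at least 50% at 20 µM in any single replicate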;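 further: 0% = DMSO with substrate and 100% = DMSO lacking glucose-6-phosphate substrate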
Diaphorase 10uM: inhibits diaphorase or oxidizes, flagging false PfG6PD hits | actives 39% (n = 820) | inhibition, % at 20 µM | shares compounds with PfGluPho inh | diaphorase-coupled resazurin reduction, fluorescence, NADPH 10 uM | AID 504862;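 active means average inhibition reaching 50% or more with the compound at 20 µM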;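 further: resorufin red fluorescence formed as diaphorase reduces resazurin using NADPH; 0% = DMSO with enzyme and 100% = DMSO without enzyme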
Diaphorase 30uM: diaphorase inhibition or oxidation at 30 uM NADPH; shares compounds with PfGluPho inh; Diaphorase/resazurin coupled assay, resorufin fluorescence; inhibition, % at 20 µM; actives 29% (n = 820);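 active means inhibition averaging 50% or more, tested at 20 µM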;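 further: 0% = DMSO with enzyme and 100% = DMSO wells lacking diaphorase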
Active calls of the source: *; . = not tested or not shown.

SMILES	A3A deaminase	PfGluPho inh	hiPSC survival	A3G deaminase	HKDC1 inh	PfG6PD confirm	others
N#Cc1cn(CCCOc2ccccc2)c2ccccc12	-7	61*	-2	-1	6	20
COc1ccc(OC)c(C2CC(=O)NC(SC)=C2C#N)c1 (stereo not drawn)	0	28	-1	7	-2	.
CCN1/C(=C/c2ccc3cc(C)ccc3[n+]2CC)Sc2cc(C)ccc21	.	-5	-5	.	-1	.
O=C(CC(=O)c1ccccc1)Nc1ccccc1	-2	-8	0	-3	-2	.
CCN(CC)C(=S)SSC(=S)N(CC)CC	-1	66*	-2	7	-19	49*	Diaphorase 10uM=-22;Diaphorase 30uM=-11
CCCc1cc2c(-c3ccccc3)cc(=O)oc2cc1OCc1ccc(C(=O)O)o1	1	-36	3	-4	3	.
Cc1cccc(N/N=C/c2ccc(O)c(O)c2O)c1	8	84*	0	1	14	44
O=C(/C=C/c1ccccc1)NC(NC(=S)Nc1ccc(Cl)cc1Cl)C(Cl)(Cl)Cl (stereo not drawn)	-1	62*	4	-6	-6	21
O=C(C[n+]1cc(-c2ccccc2)n2c1CCCCC2)c1ccc(Cl)cc1	-3	-4	-1	-4	-11	.
Cc1cccc(NC(=O)C(C)Sc2ncnc3sccc23)c1 (stereo not drawn)	.	10	-2	.	.	.
O=C(Nc1ccc(N2CCOCC2)cc1)c1ccc2ncsc2c1	-1	66*	0	-8	-4	22
COc1cc(/C=C/c2ccc3cccc(O)c3n2)cc(Cl)c1OC	-4	73*	0	-8	-2	-2
Cc1ccc(NS(=O)(=O)c2ccc3c(c2)NC(=O)CO3)c(C)c1	0	23	0	0	-4	.
COc1c(C)cccc1C(=O)Nc1ccc(N2CCOCC2)c(Cl)c1	-5	68*	5	-3	-7	39
CC(=O)Oc1cc(C(=O)OCC(=O)N2CCc3ccccc3C2)cc(OC(C)=O)c1OC(C)=O	-2	-42	-1	-8	-5	.
Cc1c2cc[n+](CCN3CCCCC3)cc2c(C)c2c1[nH]c1ccc(O)cc12	.	87*	-2	.	20	12
Cc1cc2cc(CNC(=O)C(C)Oc3ccccc3)ccc2n1C (stereo not drawn)	-3	13	0	-4	-4	.
N#C/C(=C/c1ccc(N2CCOCC2)o1)c1ccc(Br)cc1	-9	80*	1	16	2	28
O=C(c1cccc(S(=O)(=O)N2CCc3ccccc3C2)c1)N1CCN(c2ccc(O)cc2)CC1	3	66*	-1	5	11	26
COc1cccc(CSc2nc3ccccc3[nH]2)c1	0	19	-2	-6	4	.
CCOc1ccccc1CNc1ccc(O)cc1	.	74*	-2	.	23	63*	Diaphorase 10uM=-3;Diaphorase 30uM=-4
O=C(/C=C/[C@H]1O[C@@H](n2ccc(=O)[nH]c2=O)[C@H](O)[C@@H]1O)NCc1ccco1	.	.	1	.	.	.
CCOC(=O)N1CCN(CC(=O)Nc2sc(CC)cc2C(=O)c2ccc(OC)cc2)CC1	1	13	-1	-4	4	.
Cc1ccccc1S(=O)(=O)c1c(C)cc(C)n(C)c1=O	1	-21	3	1	-3	.
Cc1cccc(C)c1NC(=O)CN(C)C(=O)c1cc([N+](=O)[O-])ccc1N1CCOCC1	2	26	0	7	-7	.
Cc1ccc(-n2c(SCC(=O)Nc3cc(C)on3)nc3c(c2=O)SC(C)C3)cc1 (stereo not drawn)	-4	84*	-1	-7	0	31
[O-]/[N+](=C\c1ccccc1)c1ccccc1	-2	41	2	-7	1	.
O=C(NCCCn1ccnc1)c1ccc(Cl)s1	-5	-10	1	-8	-6	.
